Experimental data as given in ChEMBL document CHEMBL4002637, “Synthesis, characterization, in vitro SAR and in vivo evaluation of N,N'bisnaphthylmethyl 2-alkyl substituted imidazolium salts against NSCLC” (Bioorg Med Chem Lett, 2017).
pIC50: −log10 of the molar value. Activity calls are given as the source filed them. The calls are words filed in the database; no cut-off is given here.

Assays:
[1] = species: Bos taurus; assay: Binding affinity to calf thymus DNA assessed as increase in viscosity at 10 to 70 uM using 1% DMSO/water compound formulation by Ostwald viscometric method
[2] = system: HCC827; assay: Antiproliferative activity against human HCC827 cells using 10% 2-HPbetaCD compound formulation after 72 hrs by MTT assay; type: functional, cell-based; settings: HCC827, 72 h
How it was run: (§1)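 MTT anti-proliferation on NSCLC lines. Compounds dissolved in DMSO, diluted with water to 1% DMSO, then into growth medium (max 0.032% DMSO on cells); or dissolved in 10% (w/v) 2-HPβCD in water, then diluted (max 0.008% w/w 2-HPβCD in wells; vehicle controls at 0.008%). IC50 = concentration giving 50% loss of viability versus control cells. Cisplatin dissolved in water with stirring.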

[3] = system: HOP-62; assay: Growth inhibition of human HOP62 cells after 24 hrs by SRB assay; type: functional; settings: HOP-62, 24 h
[4] = system: NCI-H23; assay: Growth inhibition of human NCI-H23 cells assessed as cell growth at 10 uM after 24 hrs by SRB assay relative to control; type: functional; settings: NCI-H23, 24 h, read-out: Activity
How it was run: (§2)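 NCI DTP one-dose screen: cells plated at density set by doubling rate, incubated overnight, then exposed to compound at 10 μM for 24 hours. Growth percentage from protein density at end versus start of experiment, relative to initial cell number.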

[5] = system: A549; assay: Growth inhibition of human A549 cells assessed as cell growth at 10 uM after 24 hrs by SRB assay relative to control; type: functional; settings: A549, 24 h, read-out: Activity; how it was run: as §2
[6] = system: EKVX; assay: Growth inhibition of human EKVX cells after 24 hrs by SRB assay; type: functional
[7] = system: NCI-H460; assay: Induction of apoptosis in human NCI-H460 cells assessed as blebbing at 40 uM after 14 hrs using 10% 2HPbetaCD/water compound formulation by Annexin V-FITC/propidium iodide staining based fluorescence microscopic method; type: functional, cell-based
How it was run: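 Annexin V-FITC/propidium iodide staining of H460 cells in 6-well plates. Compound given in 10% (w/v) 2-HPβCD aqueous solution. Imaged at 12, 14, 17 and 20 h with 20× objective as merged transmitted, green and red channels. Controls: 2-HPβCD and cisplatin, 20 h.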

[8] = system: NCI-H1975; assay: Potency index, ratio of compound cisplatin IC50 to compound IC50 for human NCI-H1975 cells using 10% 2-HPbetaCD compound formulation; type: functional
[9] = system: NCI-H1975; assay: Antiproliferative activity against human NCI-H1975 cells using 1% DMSO/water compound formulation after 72 hrs by MTT assay; type: functional, cell-based; settings: NCI-H1975, 72 h; how it was run: as §1
[10] = system: NCI-H23; assay: Growth inhibition of human NCI-H23 cells after 24 hrs by SRB assay; type: functional; settings: NCI-H23, 24 h
[11] = species: Bos taurus; assay: Binding affinity to calf thymus DNA assessed as increase in viscosity at 10 to 70 uM using 10% 2HPbetaCD/water compound formulation by Ostwald viscometric method
[12] = system: NCI-H460; assay: Induction of apoptosis in human NCI-H460 cells assessed as blebbing at 40 uM up to 6 hrs using 1% DMSO/water compound formulation by Annexin V-FITC/propidium iodide staining based fluorescence microscopic method; type: functional, cell-based
[13] = species: Bos taurus; assay: Inhibition of ethidium bromide binding to calf thymus DNA assessed as at 13.3 uM using 10% 2HPbetaCD/water compound formulation by spectrofluorometric method
[14] = system: NCI-H522; assay: Growth inhibition of human NCI-H522 cells after 24 hrs by SRB assay; type: functional; settings: NCI-H522, 24 h
[15] = system: HOP-92; assay: Growth inhibition of human HOP92 cells assessed as cell growth at 10 uM after 24 hrs by SRB assay relative to control; type: functional; settings: HOP-92, 24 h, read-out: Activity; how it was run: as §2
[16] = system: NCI-H1975; assay: Antiproliferative activity against human NCI-H1975 cells using 10% 2-HPbetaCD compound formulation after 72 hrs by MTT assay; type: functional, cell-based; settings: NCI-H1975, 72 h; how it was run: as §1
[17] = system: NCI-H460; assay: Growth inhibition of human NCI-H460 cells after 24 hrs by SRB assay; type: functional; settings: NCI-H460, 24 h
[18] = read-out: LC50 (the source's name)

CCc1n(Cc2ccc3ccccc3c2)cc[n+]1Cc1ccc2ccccc2c1.[Br-]
Activity [1]: inactive | pIC50 [2]: 6.01 | GI50 [3]: 1.42 µM | LC50 [3]: 9.36 µM | TGI [3]: 3.65 µM | growth at 10 µM [4]: -14.6% | growth at 10 µM [5]: 28.5% | GI50 [6]: 0.766 µM | LC50 [6]: 35.8 µM | TGI [6]: 5.55 µM | Activity [7]: Active | Ratio IC50 [8]: 17 | pIC50 [9]: 6.18 | GI50 [10]: 0.396 µM | TGI [10]: 2.02 µM | CC50 [10, 18]: 2.02 µM | Activity [11]: inactive | Activity [12]: Active | inhibition [13]: inactive | GI50 [14]: 0.303 µM | TGI [14]: 1.44 µM | CC50 [14, 18]: 1.44 µM | growth at 10 µM [15]: -31.4% | pIC50 [16]: 6.25 | GI50 [17]: 0.724 µM | TGI [17]: 2.15 µM | CC50 [17, 18]: 2.15 µM
